From ChEMBL document CHEMBL4251639, “Identification of novel 2-benzoxazolinone derivatives with specific inhibitory activity against the HIV-1 nucleocapsid protein” (Eur J Med Chem, 2018)
Calls of active or inactive are those of the source. No cut-off for these calls is given here.

Tests used:
[1] = test system: Human immunodeficiency virus 1; assay: (§1) Inhibition of HIV-1 nucleocapsid protein (12 to 55 residues) assessed a sreduction in TAR29/cTAR29 duplex formation preincubated for 15 mins followed by TAR29/cTAR29 addition and measured after 15 mins by nucleocapsid annealing mediated electrophoresis assay
Procedure, shortened: (§2)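 TAR29 and cTAR29 hairpins folded separately (95°C 5 min, slow cooling) in Tris 25 mM, NaCl 30 mM, Mg(ClO4)2 0.2 mM, pH 7.5. NC(12–55, LAI strain; final 8 μM) preincubated with compound (DMSO ≤2%) 15 min at room temperature. Then 1 μM each hairpin added, 15 min at room temperature. Stopped with SDS/EDTA loading buffer; duplex resolved on native 12% PAGE. IC50 from Hill fit, triplicates.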

[2] = as §1; parameters: species or system Human immunodeficiency virus 1; procedure, shortened: as §2
[3] = Selectivity index, ratio of IC50 for human TZM-bl cells to IC50 for HIV1 NL4-3 infected in human TZM-bl cells; format: toxicity, cell-based; conditions: uninfected versus infected with HIV1 NL4-3, read-out: Ratio IC50
Procedure, shortened: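 Selectivity index from TD50 in TZM-bl cells and IC50 from the MonoCycle assay. […] MonoCycle IC50: 30,000 TZM-bl cells/well infected with NL4-3 with five-fold dilutions 5 nM–400 μM; luciferase RLU read after two days.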

[4] = test system: Human immunodeficiency virus 1; assay: Binding affinity to HIV-1 nucleocapsid protein (1 to 55 residues) at 5 uM incubated for 30 mins by ESI-MS method
[5] = test system: Human immunodeficiency virus 1; assay: Antiviral activity against HIV1 NL4-3 infected in human MT2 cells incubated for 72 hrs followed by reinfection in human TZM-bl cells measured after 48 hrs by luciferase reporter gene based bicycle infection assay; format: functional, organism-based; conditions: Human immunodeficiency virus 1, NL4-3
Procedure, shortened: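 This is a two-cycle format. MT-2 cells (50,000/well) were infected with NL4-3 alongside five-fold compound dilutions (5 nM–400 μM) and kept 72 h at 37°C, 5% CO2. Supernatant carrying first-round virus then infected TZM-bl cells (30,000/well) for 48 h under the same conditions. Luciferase RLU gave the IC50 with a 95% confidence interval.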

TZM = assay: Cytotoxicity against human TZM-bl cells after 48 hrs by CellTiter-Glo reagent-based assay; format: cell-based
Procedure, shortened: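 Viability was measured by CellTiter-Glo ATP luminescence. TZM-bl cells (15,000/well) were incubated 48 h at 37°C, 5% CO2, with serial two-fold compound dilutions from 3.1 to 400 μM. Medium was then replaced by reagent, shaken 10 min, and luminescence read. TD50 was derived from RLU normalised to untreated cells (100% viability), with a 95% confidence interval.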

MT2 = assay: Cytotoxicity against human MT2 cells after 72 hrs by CellTiter-Glo reagent-based assay; conditions: MT2, 72 h
[6] = Selectivity index, ratio of IC50 for human MT2 cells to IC50 for HIV1 NL4-3 infected in human MT2 cells; format: toxicity, cell-based; conditions: uninfected versus infected with HIV1 NL4-3, read-out: Ratio IC50
Procedure, shortened: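 Selectivity index from TD50 in MT-2 cells and IC50 from the BiCycle assay. […] BiCycle IC50: MT-2 cells infected with NL4-3 with compound for 72 h; supernatant then transferred to TZM-bl cells, luciferase read after 48 h.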

[7] = Inhibition of HIV-1 nucleocapsid protein (11 to 55 residues) chaperone activity assessed as reduction in nucleocapsid-induced Alexa488-labeled TAR55AD nucleic acid destabilization using Dabcyl as quencher by spectrofluorimetry based nucleic acid destabilization assay; parameters: species or system Human immunodeficiency virus 1
Procedure, shortened: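 Preformed complex of 100 nM cTAR55 (5'-Alexa488, 3'-Dabcyl) and 1000 nM NC(11–55, MAL strain, Zn-loaded) in Tris 25 mM, NaCl 30 mM, MgCl2 0.2 mM, pH 7.5. Compound titrated in (25–500 μM); emission spectra taken at 480 nm excitation, 20°C. Inhibition calculated relative to cTAR alone and cTAR+NC, corrected for dilution and compound fluorescence. IC50 from Hill dose-response fit, triplicates.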

[8] = test system: Human immunodeficiency virus 1; assay: Inhibition of HIV-1 nucleocapsid protein (11 to 55 residues) assessed as reduction in dTAR55/cTAR55AD nucleic acid annealing at 200 uM by Alexa488 dye-based fluorimetric analysis
Procedure, shortened: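 Pseudo-first-order annealing: 10 nM cTAR55 (5'-Alexa488, 3'-Dabcyl) and 100 nM dTAR55, each premixed with 8-fold NC(11–55, MAL strain, Zn-loaded). Buffer was Tris 25 mM, NaCl 30 mM, MgCl2 0.2 mM, pH 7.5, with 1% DMSO. Compound added to the dTAR55/NC mix. Fluorescence read at 480/519 nm, 20°C; rate constant from mono-exponential fit.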

[9] = test system: Human immunodeficiency virus 1; assay: Antiviral activity against HIV1 NL4-3 infected in human TZM-bl cells measured after 2 days by luciferase reporter gene based monocycle infection assay; format: functional, organism-based; conditions: Human immunodeficiency virus 1, NL4-3, TZM-bl, 48 h
Procedure, shortened: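 TZM-bl cells (30,000/well) were infected with an NL4-3 stock in the presence of serial five-fold compound dilutions from 5 nM to 400 μM. Plates were held at 37°C, 5% CO2, for two days. Cells were then lysed and luciferase was read as RLU. IC50 was fitted from per-well RLU with a 95% confidence interval.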

[10] = test system: Human immunodeficiency virus 1; assay: Binding affinity to HIV-1 nucleocapsid protein (1 to 55 residues) assessed as fractional protein occupancy ratio at 5 uM incubated for 30 mins by ESI-MS method

NC(=O)c1ccc(CNC(=O)Cn2ccc(=O)[nH]c2=O)cc1
inhibition [1]: inactive

O=c1[nH]c2ccc(S(=O)(=O)Nn3cnnc3)cc2o1
IC50 [2]: Not Active

N#Cc1cnc(SCc2cccc(C(N)=O)c2)nc1N
inhibition [1]: inactive

O=c1[nH]c2cc(S(=O)(=O)Nc3ccc4[nH]ncc4c3)ccc2o1
selectivity ratio [3]: 5.1
IC50 ([2]; read-out: IC50): 20 µM
Activity [4]: Active
IC50 [5]: 36.4 µM
TD50 (TZM): 155 µM
IC50 (MT2): 140 µM
selectivity ratio [6]: 3.8
IC50 [7]: 210 µM
inhibition [8]: 40%
IC50 [9]: 30.6 µM
Ratio [10]: 0.16

COc1ccccc1NC(=O)CCNS(=O)(=O)c1ccc2nc(O)oc2c1
IC50 [2]: Not Active

Cc1nc(CN(C)S(=O)(=O)c2cc3[nH]c(=O)[nH]c3cc2Br)no1
IC50 [2]: Not Active

Cc1cc2[nH]c(=O)oc2cc1S(=O)(=O)NN1CCc2c(nc[nH]c2=O)C1
IC50 ([2]; read-out: IC50): 170 µM
Activity [4]: Active

Cc1ccc(-c2nn(CCC(=O)O)cc2/C=C2\SC(=N)NC2=O)cc1
inhibition [1]: inactive

O=C(CCC1NC(=O)c2ccccc21)Nc1nc[nH]n1 (configuration not stated)
inhibition [1]: inactive

O=C1CN(C(=O)Cc2n[nH]c(=O)c3ccccc23)CCN1
inhibition [1]: inactive

N=C(N)c1ccc(N2CCCCC2)cc1
inhibition [1]: inactive

O=c1cc(Cc2nnc(S)n2-c2ccc(Cl)cc2)[nH]c(=O)[nH]1
inhibition [1]: Active

c1ccc(-c2ccnc3[nH]ccc23)c(OCCn2ccnc2)c1
inhibition [1]: inactive

O=c1[nH]c2ccc(S(=O)(=O)Nc3ccc(S(=O)(=O)NCC(F)(F)F)cc3)cc2o1
IC50 [2]: Not Active

NC(=O)c1ccn(COc2ccccc2F)n1
inhibition [1]: inactive

COc1cccc(CNn2cnnc2S)c1OCc1ccccc1
inhibition [1]: inactive

O=C(O)CNS(=O)(=O)c1ccc2[nH]c(=O)oc2c1
IC50 [2]: Not Active

O=C(O)CCC1NC(=O)N(Cc2ccccc2)C1=O (configuration not stated)
inhibition [1]: inactive

N#Cc1ccc(CSc2nc3[nH]ncc3c(=O)[nH]2)cc1
inhibition [1]: inactive

O=c1[nH]c2ccc(S(=O)(=O)Nc3cc(-c4ccccc4)no3)cc2[nH]1
IC50 [2]: Not Active

Cc1nc[nH]c1-c1nccn1CCCc1ccccc1
inhibition [1]: inactive

O=C(O)c1ccc(NS(=O)(=O)c2ccc3[nH]c(=O)[nH]c3c2)cc1O
IC50 [2]: Not Active

O=c1[nH]c2ccc(S(=O)(=O)Nc3cc(C(F)(F)F)ccc3Cl)cc2o1
IC50 ([2]; read-out: IC50): 179 µM
Activity [4]: Active

Cc1nc2c(c(=O)[nH]1)CCN(S(=O)(=O)c1cccc3nsnc13)C2
inhibition [1]: inactive

CC(=O)c1sc(NS(=O)(=O)c2ccc3[nH]c(=O)[nH]c3c2)nc1C
IC50 [2]: Not Active

O=c1[nH]c2ccc(S(=O)(=O)O)cc2[nH]1
IC50 [2]: Not Active

CSCCC(NS(=O)(=O)c1ccc2[nH]c(=O)oc2c1)C(=O)O (configuration not stated)
IC50 [2]: Not Active

O=C(O)c1ccc2c(c1)CCN2S(=O)(=O)c1ccc2[nH]c(=O)oc2c1
IC50 ([2]; read-out: IC50): 163 µM
Activity [4]: Active

COc1ccccc1-c1nccn1CCc1n[nH]c(=O)[nH]1
inhibition [1]: inactive

Cc1cc(COc2ccc(Cl)cc2C(N)=O)no1
inhibition [1]: inactive

COc1cccc(-n2c(CCn3cccn3)n[nH]c2=O)c1
inhibition [1]: inactive

O=C(Cn1[nH]cc2c(=O)ncnc1-2)NC1(c2ccccc2)CCC1
inhibition [1]: inactive

COc1ccc2[nH]c(C(N)=O)cc2c1
inhibition [1]: inactive

Cc1ccc(NS(=O)(=O)c2ccc3oc(=O)[nH]c3c2)c(C)c1
Activity [4]: Active
Ratio [10]: 0.06

Cc1ccc(NC(=O)CCn2c(=O)[nH]c3cc(S(=O)(=O)N4CCCC4)ccc32)cc1
IC50 [2]: Not Active

COc1ccc(O)c(C(=O)c2cnc3[nH]c(=O)[nH]c(=O)c3c2)c1
inhibition [1]: inactive

O=C(COc1cccc(Cl)c1Cl)N1CCNC1=O
inhibition [1]: inactive

O=C(CO)N1CCCC(c2[nH]ncc2Cc2ccccc2)C1 (configuration not stated)
inhibition [1]: inactive

CC(CCc1ccccc1)NC(=O)c1ccc[nH]c1=O (configuration not stated)
inhibition [1]: inactive

CS(=O)(=O)N1CCc2cc(NS(=O)(=O)c3ccc4[nH]c(=O)oc4c3)ccc21
IC50 [2]: Not Active

O=C(CSc1ccccn1)c1ccc(O)c(O)c1
inhibition [1]: inactive

Cc1cc(C)n(CCOC(=O)c2ccc(N3CCNC3=O)cc2)n1
inhibition [1]: inactive

N=C(N)NS(=O)(=O)c1ccc2[nH]c(=O)oc2c1
IC50 ([2]; read-out: IC50): 203 µM

O=C1N=NC(=S)N1c1ccc(Cl)c(Cl)c1
inhibition [1]: Active

COc1ccc(C(C)(C)C)cc1NS(=O)(=O)c1ccc2[nH]c(=O)[nH]c2c1
IC50 [2]: Not Active

Nc1cccc(C(=O)NCCCC(=O)O)c1
inhibition [1]: inactive

O=C(O)C1CCN(c2ncnc3nc[nH]c23)CC1
inhibition [1]: inactive

Cc1cc(CCCNc2nnnn2-c2ccccc2)n[nH]1
inhibition [1]: inactive
